Compound activity as filed in PubChem BioAssay.
Sampled rows, rich in hits. Any-hit rate of the full collection: about 2.2%.
CCR6 antag = blocks CCL20-driven beta-arrestin recruitment at human CCR6; P51684; CHO-K1 CCR6 PathHunter beta-arrestin, luminescence, CCL20-stimulated; inhibition, % at 20 µM; actives 0.49% (n = 340,000); AID 493098;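 active = compounds whose inhibition of the agonist-driven luminescence signal at 20 µM reaches about 50%, limit read from the data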;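 note: cells stimulated with CCL20 at 14 nM final; plate controls were DMSO with CCL20 for no effect and DMSO without agonist for full effect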
Target sequence (P51684 whole entry, looked up): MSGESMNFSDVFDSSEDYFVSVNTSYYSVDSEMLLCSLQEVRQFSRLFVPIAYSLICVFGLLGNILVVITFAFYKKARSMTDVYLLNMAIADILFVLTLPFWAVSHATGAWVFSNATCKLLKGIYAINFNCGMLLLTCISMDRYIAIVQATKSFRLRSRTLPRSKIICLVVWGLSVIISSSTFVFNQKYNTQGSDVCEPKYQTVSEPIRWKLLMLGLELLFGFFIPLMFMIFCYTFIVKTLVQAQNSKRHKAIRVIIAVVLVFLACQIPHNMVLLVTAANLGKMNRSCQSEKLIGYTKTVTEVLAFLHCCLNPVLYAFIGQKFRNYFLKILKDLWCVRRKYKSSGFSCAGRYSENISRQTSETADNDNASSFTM
EBI2 antag = EBI2 (human) antagonism; actives 0.81% (n = 360,000); P32249; inhibition, % at 5 µM; EBI2 beta-arrestin recruitment, luminescence, 7a,25-OHC stimulated; in the data active = inhibition above about 38%;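 note: enzyme fragment complementation signal reports receptor beta-arrestin coupling in cells; 0% = agonist plus DMSO wells and 100% = wells without agonist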
APJ ag = agonists of human APJ apelin receptor; CHO-K1 APJ PathHunter beta-arrestin, luminescence; 0% DMSO wells, 100% apelin; activation, % at 20 µM; actives 0.11% (n = 330,000);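 active = activation more than six SD over the plate average, tested at 20 µM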;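 note: 0% = DMSO alone and 100% = apelin-13 at 10 nM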
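Assay system: CHO-K1 cells stably expressing ProLink-tagged human APJ and arrestin–beta-gal acceptor. Compound dosing: 20 µM single point, 1% DMSO. Times: 16-18 h seeding, 90 min dark compound exposure, 60 min detection. Detection: beta-gal luminescence. Evaluation: APJ–arrestin association signal. Controls: negative DMSO alone, positive Apelin-13 at 10 nM.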
HTR2A ag = agonists of mouse serotonin 5-HT2A receptor (HTR2A); activation, % at 7.6 µM; CHO-K1 mHTR2A beta-arrestin complementation, luminescence; percent of 30 µM serotonin response; actives 0.66% (n = 360,000); P35363;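 active = activation above a run cutoff, the mean activation of all tested compounds plus 3 SD, cut at about 14% in these data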;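 note: 0% = plate median of compound wells and 100% = 30 µM serotonin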
CXCR6 inh = inhibitors of human CXCR6 receptor; CHO-K1 PathHunter CXCR6 beta-arrestin, luminescence; inhibition, % at 20 µM; actives 0.36% (n = 360,000); AID 602244; in the data active = inhibition above about 34%, passing the limit was not always enough;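 note: antagonist mode with CXCL16 agonist at 10 nM final; 0% = 10 nM CXCL16 with DMSO and 100% = unstimulated wells without agonist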
APJ antagonist = blocks the human apelin receptor APJ. P35414. CHO-K1 APJ beta-arrestin complementation, luminescence. inhibition, % at 20 µM. actives 0.32% (n = 330,000);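 active = inhibition above about 40% at 20 µM, limit read from the data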;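 note: cells challenged with 10 nM apelin-13 agonist together with compound; plate controls were apelin-13 plus DMSO wells for no effect and DMSO wells lacking apelin-13 for full effect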
CXCR6 antag conf = confirmation of human CXCR6 receptor antagonists; shares compounds with CXCR6 inh; CHO-K1 CXCR6 PathHunter beta-arrestin, luminescence; inhibition, % at 20 µM; actives 65% (n = 700);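 active = mean inhibition over four retests above 40%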;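 note: receptor stimulated with 10 nM CXCL16 agonist; beta-galactosidase fragment complementation upon beta-arrestin recruitment to receptor; plate controls were CXCL16 plus DMSO for no effect and DMSO without CXCL16 for full effect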
EBI2 antag conf = confirmation of human EBI2 receptor antagonists | shares compounds with EBI2 antag | EBI2 beta-arrestin luminescence, 7a,25-OHC antagonism | inhibition, % at 5 µM | actives 29% (n = 2,400) | AID 651997;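 active = inhibition of at least 50%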
EBI2 ag = activates EBI2, counter-screen for EBI2 antagonists | shares compounds with EBI2 antag | EBI2-expressing cells, agonist mode, luminescence, 60 min; 0% vehicle, 100% 7α,25-dihydroxycholesterol control | activation, % at 5 µM | 2,400 tested, under 10 active | AID 652000;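 active = activation of at least 50%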
bGal cs = beta-galactosidase inhibition counter-screen | shares compounds with EBI2 antag | purified beta-galactosidase, luminescent Galacton Star, 15 min | inhibition, % at 5 µM | actives 1% (n = 2,400) | AID 652176;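 active = replicate-average signal at least 3 plate SD below neutral wells, shown as high inhibition, flagging enzyme-inhibiting false positives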;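 note: 0% = DMSO wells with enzyme and 100% = wells lacking enzyme; higher means stronger loss of beta-gal luminescence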
* hit, by the source's call.

How did Cn1cccc1C(C#N)(CC#N)c1cccc(F)c1C#N (centres undefined) do in these assays?
CCR6 antag: 7; EBI2 antag: 1; APJ ag: 0; HTR2A ag: 0; CXCR6 inh: 4; APJ antagonist: 19

What do the screens show for `CN(C)c1ccc2nc3ccc(=O)cc-3sc2c1`?
EBI2 antag: -4; HTR2A ag: -2; CXCR6 inh: -1

What do the screens show for `Cc1n[nH]c(=S)n(NC(=O)CC(=O)Nn2c(=S)[nH]nc(C)c2=O)c1=O`?
EBI2 antag: 44*; APJ ag: -2; HTR2A ag: -13; CXCR6 inh: 103*; APJ antagonist: 10; CXCR6 antag conf: 115*; EBI2 antag conf: 22; EBI2 ag: -4; bGal cs: 17*

What do the screens show for `FC(F)Sc1ccc(NC(=S)NC2CCCCC2)cc1`?
CCR6 antag: -11; EBI2 antag: 7; APJ ag: 2; HTR2A ag: -5; CXCR6 inh: 57*; APJ antagonist: -5; CXCR6 antag conf: 4

Results for CCN(CC)CC(C)(C)C(=O)/C=C/c1ccc(/C=C/C(=O)C(C)(C)CN(CC)CC)cc1 ?
CCR6 antag: 113*; EBI2 antag: 78*; HTR2A ag: 0; CXCR6 inh: 98*; CXCR6 antag conf: 95*

How did Cc1ccc(S(=O)(=O)c2ccc([N+](=O)[O-])cn2)cc1 do in these assays?
EBI2 antag: -6; APJ ag: 2; HTR2A ag: -11; CXCR6 inh: 55*; APJ antagonist: 27; CXCR6 antag conf: 74*

Results for CN1CCc2cc3c(c4c2[C@H]1[C@H](O)c1ccccc1-4)OCO3 ?
CCR6 antag: 2; EBI2 antag: -36; APJ ag: 12; HTR2A ag: -5; CXCR6 inh: -45; APJ antagonist: -123

Results for CC1=CC2C(C(O)CC3(C)C2CC(C)C32OCOC23COCO3)C2(C)C/C(=C\O)C(=O)C=C12 (centres undefined) ?
CCR6 antag: 20; EBI2 antag: 29; HTR2A ag: 3; CXCR6 inh: 14

How did COc1cccc(CNC(=O)[C@@H]2CCCN2C(=O)[C@@H]2CCCN2S(=O)(=O)c2ccc(OC)c(C)c2)c1 do in these assays?
EBI2 antag: -8; HTR2A ag: 0; CXCR6 inh: -2

What do the screens show for `C[C@H](CO)N1C[C@H](C)[C@@H](CN(C)S(=O)(=O)c2ccccc2)Oc2c(NS(=O)(=O)c3ccccc3)cccc2C1=O`?
CCR6 antag: -5; EBI2 antag: -13; APJ ag: -2; HTR2A ag: -3; CXCR6 inh: -1; APJ antagonist: -14

Results for CC(Oc1ccccc1)C(=O)Nc1nc(-c2ccccn2)cs1 (centres undefined) ?
EBI2 antag: -7; APJ ag: -5; HTR2A ag: 1; CXCR6 inh: 38*; APJ antagonist: -3; CXCR6 antag conf: 64*

What do the screens show for `C/C(=N\NC(=O)c1cc(-c2cccs2)nc2ccccc12)c1ccccn1`?
CCR6 antag: 29; EBI2 antag: 66*; APJ ag: -8; HTR2A ag: -3; CXCR6 inh: 45*; APJ antagonist: 39; CXCR6 antag conf: 44*; EBI2 antag conf: 48; EBI2 ag: -3; bGal cs: -10

What do the screens show for `COc1ccc(C(=O)N/N=C(\C)c2ccccn2)cc1OC`?
CCR6 antag: 75*; EBI2 antag: 58*; APJ ag: -21; HTR2A ag: -10; CXCR6 inh: 51*; APJ antagonist: 76*; CXCR6 antag conf: 69*; EBI2 antag conf: 84*; EBI2 ag: -1; bGal cs: 0
